Assay results as given in ChEMBL document CHEMBL3608232, “Exploring the Existing Drug Space for Novel pTyr Mimetic and SHP2 Inhibitors” (ACS Med Chem Lett, 2015).
Activity calls are given as the source filed them. The calls are words filed in the database; no cut-off is given here.

Columns and labels:
[1] = target: T1, Tyrosine-protein phosphatase non-receptor type 11 (Homo sapiens) (UniProt Q06124); assay: Inhibition of phosphatase activity of SHP2 (unknown origin) using pNPP as a substrate at 50 uM after 10 mins by spectrophotometer analysis
T1 sequence (whole entry): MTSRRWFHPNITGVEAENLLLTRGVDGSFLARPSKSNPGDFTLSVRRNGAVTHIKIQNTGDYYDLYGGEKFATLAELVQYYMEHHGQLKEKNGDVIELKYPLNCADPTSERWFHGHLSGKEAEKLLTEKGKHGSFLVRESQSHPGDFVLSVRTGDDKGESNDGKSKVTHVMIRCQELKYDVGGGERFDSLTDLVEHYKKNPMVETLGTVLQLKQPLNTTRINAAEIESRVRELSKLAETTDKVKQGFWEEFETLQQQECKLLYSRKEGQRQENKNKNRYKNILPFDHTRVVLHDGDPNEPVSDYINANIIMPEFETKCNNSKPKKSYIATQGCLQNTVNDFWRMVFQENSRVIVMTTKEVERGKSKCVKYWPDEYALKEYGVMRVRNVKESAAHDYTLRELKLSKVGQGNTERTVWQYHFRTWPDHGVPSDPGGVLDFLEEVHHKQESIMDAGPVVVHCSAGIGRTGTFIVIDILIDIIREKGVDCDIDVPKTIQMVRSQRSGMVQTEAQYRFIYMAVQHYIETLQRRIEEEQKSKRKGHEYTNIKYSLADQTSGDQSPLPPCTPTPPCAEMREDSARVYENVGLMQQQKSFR

[2] = target: T2, Dual specificity protein phosphatase CDC14A (Homo sapiens, UniProt Q9UNH5); assay: Inhibition of phosphatase activity of human CDC14A using pNPP as a substrate after 10 mins by spectrophotometer analysis
T2 sequence (Q9UNH5 whole entry): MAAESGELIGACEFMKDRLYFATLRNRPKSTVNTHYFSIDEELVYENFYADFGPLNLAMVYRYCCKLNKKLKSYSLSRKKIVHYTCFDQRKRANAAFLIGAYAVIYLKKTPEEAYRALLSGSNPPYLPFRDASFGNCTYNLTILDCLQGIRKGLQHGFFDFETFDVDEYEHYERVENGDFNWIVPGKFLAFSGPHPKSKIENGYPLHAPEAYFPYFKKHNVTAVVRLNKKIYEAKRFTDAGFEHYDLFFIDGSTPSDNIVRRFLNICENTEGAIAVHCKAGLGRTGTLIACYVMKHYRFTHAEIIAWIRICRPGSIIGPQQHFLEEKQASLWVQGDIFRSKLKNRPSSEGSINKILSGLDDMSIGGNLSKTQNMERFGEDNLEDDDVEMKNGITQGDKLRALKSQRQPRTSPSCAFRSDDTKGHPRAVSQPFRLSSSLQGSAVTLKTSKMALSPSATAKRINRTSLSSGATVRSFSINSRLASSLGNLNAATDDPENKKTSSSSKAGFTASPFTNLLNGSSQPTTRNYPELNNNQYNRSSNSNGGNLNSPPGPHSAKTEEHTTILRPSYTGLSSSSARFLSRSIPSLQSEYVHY

[3] = target: T3, Serine/threonine-protein phosphatase 5 (Homo sapiens, UniProt P53041); assay: Inhibition of phosphatase activity of human PP5 using pNPP as a substrate after 10 mins by spectrophotometer analysis
T3 sequence (P53041 whole entry): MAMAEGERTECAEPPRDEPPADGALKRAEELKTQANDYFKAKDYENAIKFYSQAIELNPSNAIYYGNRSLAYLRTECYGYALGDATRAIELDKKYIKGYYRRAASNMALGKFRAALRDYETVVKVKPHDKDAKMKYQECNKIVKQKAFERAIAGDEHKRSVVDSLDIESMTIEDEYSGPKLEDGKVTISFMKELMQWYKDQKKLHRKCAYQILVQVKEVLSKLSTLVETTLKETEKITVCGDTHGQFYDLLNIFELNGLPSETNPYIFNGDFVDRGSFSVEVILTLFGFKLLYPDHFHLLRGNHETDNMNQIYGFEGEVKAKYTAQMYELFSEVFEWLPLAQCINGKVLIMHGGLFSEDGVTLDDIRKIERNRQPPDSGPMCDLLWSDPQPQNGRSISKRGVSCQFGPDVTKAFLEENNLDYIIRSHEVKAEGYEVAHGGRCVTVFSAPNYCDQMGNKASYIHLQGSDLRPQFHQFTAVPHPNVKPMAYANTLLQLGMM

[4] = target: T4, Tyrosine-protein phosphatase non-receptor type 7 (Homo sapiens, UniProt P35236); assay: Inhibition of phosphatase activity of human HePTP using pNPP as a substrate after 10 mins by spectrophotometer analysis
T4 sequence (P35236 whole entry): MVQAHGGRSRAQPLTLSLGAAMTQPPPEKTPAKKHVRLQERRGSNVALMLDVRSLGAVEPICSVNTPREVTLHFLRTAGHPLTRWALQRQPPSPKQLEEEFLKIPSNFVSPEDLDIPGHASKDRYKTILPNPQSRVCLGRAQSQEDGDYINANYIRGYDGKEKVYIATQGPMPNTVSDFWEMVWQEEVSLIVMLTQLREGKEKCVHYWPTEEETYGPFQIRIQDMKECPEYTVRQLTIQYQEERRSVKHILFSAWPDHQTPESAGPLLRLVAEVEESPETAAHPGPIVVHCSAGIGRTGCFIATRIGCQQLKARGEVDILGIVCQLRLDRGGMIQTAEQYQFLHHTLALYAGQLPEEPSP

NCI-H1975 [5] = assay: Cytotoxicity against human NCI-H1975 cells by MTT assay; assay type: functional, cell-based
[6] = target: T5, Tyrosine-protein phosphatase non-receptor type 22 (Homo sapiens, UniProt Q9Y2R2); assay: Inhibition of phosphatase activity of human LYP using pNPP as a substrate after 10 mins by spectrophotometer analysis
T5 sequence (Q9Y2R2 whole entry): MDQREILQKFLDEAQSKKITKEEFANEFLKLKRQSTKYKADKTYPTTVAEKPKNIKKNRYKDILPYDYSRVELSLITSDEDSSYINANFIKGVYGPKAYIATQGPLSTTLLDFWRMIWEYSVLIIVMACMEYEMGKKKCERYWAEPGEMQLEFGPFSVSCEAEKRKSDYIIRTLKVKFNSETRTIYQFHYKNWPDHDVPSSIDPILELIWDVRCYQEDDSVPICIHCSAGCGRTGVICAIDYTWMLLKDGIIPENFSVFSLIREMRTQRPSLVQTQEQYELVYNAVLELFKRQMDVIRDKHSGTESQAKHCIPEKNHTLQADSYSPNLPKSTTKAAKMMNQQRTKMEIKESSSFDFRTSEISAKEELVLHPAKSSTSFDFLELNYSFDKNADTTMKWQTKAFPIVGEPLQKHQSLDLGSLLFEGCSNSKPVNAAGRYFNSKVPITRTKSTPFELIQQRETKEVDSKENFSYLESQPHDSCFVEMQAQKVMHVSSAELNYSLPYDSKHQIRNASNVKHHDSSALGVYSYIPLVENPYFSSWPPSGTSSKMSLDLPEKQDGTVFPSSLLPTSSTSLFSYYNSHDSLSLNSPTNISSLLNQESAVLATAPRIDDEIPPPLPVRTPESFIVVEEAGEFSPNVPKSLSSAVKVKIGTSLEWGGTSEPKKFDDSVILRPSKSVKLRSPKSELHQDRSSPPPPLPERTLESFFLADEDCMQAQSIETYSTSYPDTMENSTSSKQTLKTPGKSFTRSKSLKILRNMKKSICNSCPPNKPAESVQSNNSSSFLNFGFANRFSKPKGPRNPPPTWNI

[7] = target: T6, Tyrosine-protein phosphatase non-receptor type 9 (Homo sapiens, UniProt P43378); assay: Inhibition of phosphatase activity of human Meg2 using pNPP as a substrate after 10 mins by spectrophotometer analysis
T6 sequence (P43378 whole entry): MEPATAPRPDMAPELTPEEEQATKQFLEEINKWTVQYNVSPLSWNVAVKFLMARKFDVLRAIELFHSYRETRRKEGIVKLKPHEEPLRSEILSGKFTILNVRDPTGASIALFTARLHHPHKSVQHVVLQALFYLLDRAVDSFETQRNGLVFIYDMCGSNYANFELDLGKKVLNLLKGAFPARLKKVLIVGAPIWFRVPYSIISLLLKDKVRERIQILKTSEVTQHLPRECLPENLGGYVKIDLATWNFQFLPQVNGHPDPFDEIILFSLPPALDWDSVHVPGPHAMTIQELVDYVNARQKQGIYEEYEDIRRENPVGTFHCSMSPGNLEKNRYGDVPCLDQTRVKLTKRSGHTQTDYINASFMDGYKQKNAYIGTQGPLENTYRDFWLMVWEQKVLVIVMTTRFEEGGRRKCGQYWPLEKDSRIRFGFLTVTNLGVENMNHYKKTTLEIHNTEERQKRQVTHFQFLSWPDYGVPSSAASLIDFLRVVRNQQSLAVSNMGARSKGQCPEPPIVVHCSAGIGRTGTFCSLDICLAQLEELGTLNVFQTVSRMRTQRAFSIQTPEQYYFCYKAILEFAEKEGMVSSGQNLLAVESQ

[8] = target: Receptor-type tyrosine-protein phosphatase epsilon (Homo sapiens, UniProt P23469); assay: Inhibition of phosphatase activity of human PTPepsilon using pNPP as a substrate after 10 mins by spectrophotometer analysis
[9] = target: Receptor-type tyrosine-protein phosphatase mu (Homo sapiens, UniProt P28827); assay: Inhibition of phosphatase activity of human PTPmu using pNPP as a substrate after 10 mins by spectrophotometer analysis
Chain of Receptor-type tyrosine-protein phosphatase mu (P28827 whole entry): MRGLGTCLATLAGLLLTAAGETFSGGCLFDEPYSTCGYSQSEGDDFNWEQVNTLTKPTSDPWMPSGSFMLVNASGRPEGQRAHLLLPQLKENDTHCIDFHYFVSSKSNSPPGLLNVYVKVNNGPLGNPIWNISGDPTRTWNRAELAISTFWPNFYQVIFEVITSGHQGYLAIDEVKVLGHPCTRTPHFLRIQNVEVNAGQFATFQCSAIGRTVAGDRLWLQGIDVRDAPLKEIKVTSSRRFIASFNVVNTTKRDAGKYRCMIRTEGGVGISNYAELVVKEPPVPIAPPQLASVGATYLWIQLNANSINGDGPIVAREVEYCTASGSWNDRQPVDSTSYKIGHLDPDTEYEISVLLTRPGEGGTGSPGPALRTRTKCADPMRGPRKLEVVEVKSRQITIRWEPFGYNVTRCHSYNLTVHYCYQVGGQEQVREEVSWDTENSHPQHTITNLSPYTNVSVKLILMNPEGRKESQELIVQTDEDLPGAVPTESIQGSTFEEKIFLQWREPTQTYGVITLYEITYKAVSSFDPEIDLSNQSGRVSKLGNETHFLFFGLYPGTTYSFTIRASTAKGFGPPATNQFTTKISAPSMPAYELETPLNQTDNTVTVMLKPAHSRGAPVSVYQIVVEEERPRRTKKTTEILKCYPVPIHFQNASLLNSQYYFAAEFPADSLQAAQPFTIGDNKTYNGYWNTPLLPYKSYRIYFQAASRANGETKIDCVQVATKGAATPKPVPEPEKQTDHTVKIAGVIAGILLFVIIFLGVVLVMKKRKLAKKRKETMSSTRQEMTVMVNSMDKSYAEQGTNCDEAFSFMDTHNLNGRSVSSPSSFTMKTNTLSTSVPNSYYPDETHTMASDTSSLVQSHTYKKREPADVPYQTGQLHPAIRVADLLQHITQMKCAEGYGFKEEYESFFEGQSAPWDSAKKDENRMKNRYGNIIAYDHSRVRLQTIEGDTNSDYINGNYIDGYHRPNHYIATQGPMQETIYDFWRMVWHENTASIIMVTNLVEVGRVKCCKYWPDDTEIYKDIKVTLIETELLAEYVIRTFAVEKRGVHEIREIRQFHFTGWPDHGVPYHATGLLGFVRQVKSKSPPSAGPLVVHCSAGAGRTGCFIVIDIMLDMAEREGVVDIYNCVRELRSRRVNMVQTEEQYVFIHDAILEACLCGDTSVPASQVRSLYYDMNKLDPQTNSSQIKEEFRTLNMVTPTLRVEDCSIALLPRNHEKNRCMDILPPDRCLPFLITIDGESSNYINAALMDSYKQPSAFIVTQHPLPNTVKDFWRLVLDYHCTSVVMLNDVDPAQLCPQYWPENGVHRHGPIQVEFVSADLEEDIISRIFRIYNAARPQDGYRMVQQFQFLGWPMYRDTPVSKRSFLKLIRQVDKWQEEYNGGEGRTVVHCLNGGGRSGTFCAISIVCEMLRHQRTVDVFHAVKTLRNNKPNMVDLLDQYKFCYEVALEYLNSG

[10] = target: Dual specificity protein phosphatase 3 (Homo sapiens, UniProt P51452); assay: Inhibition of phosphatase activity of human VHR using pNPP as a substrate after 10 mins by spectrophotometer analysis
Chain of Dual specificity protein phosphatase 3 (P51452 whole entry): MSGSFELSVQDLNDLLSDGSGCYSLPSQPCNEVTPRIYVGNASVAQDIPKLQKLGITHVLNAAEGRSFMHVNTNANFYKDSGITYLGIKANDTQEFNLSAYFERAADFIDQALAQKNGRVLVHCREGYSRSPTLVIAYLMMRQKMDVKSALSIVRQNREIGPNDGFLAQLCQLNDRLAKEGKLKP

[11] = target: T7, Low molecular weight phosphotyrosine protein phosphatase (Homo sapiens, UniProt P24666); assay: Inhibition of phosphatase activity of human LMWPTP using pNPP as a substrate after 10 mins by spectrophotometer analysis
T7 sequence (P24666 whole entry): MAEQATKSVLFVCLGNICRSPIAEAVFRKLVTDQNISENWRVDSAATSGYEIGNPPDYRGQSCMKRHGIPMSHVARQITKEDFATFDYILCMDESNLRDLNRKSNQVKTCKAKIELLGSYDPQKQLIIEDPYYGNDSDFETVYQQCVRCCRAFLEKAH

[12] = target: Receptor-type tyrosine-protein phosphatase F (Homo sapiens, UniProt P10586); assay: Inhibition of phosphatase activity of human LAR using pNPP as a substrate after 10 mins by spectrophotometer analysis
Chain of Receptor-type tyrosine-protein phosphatase F (P10586 whole entry): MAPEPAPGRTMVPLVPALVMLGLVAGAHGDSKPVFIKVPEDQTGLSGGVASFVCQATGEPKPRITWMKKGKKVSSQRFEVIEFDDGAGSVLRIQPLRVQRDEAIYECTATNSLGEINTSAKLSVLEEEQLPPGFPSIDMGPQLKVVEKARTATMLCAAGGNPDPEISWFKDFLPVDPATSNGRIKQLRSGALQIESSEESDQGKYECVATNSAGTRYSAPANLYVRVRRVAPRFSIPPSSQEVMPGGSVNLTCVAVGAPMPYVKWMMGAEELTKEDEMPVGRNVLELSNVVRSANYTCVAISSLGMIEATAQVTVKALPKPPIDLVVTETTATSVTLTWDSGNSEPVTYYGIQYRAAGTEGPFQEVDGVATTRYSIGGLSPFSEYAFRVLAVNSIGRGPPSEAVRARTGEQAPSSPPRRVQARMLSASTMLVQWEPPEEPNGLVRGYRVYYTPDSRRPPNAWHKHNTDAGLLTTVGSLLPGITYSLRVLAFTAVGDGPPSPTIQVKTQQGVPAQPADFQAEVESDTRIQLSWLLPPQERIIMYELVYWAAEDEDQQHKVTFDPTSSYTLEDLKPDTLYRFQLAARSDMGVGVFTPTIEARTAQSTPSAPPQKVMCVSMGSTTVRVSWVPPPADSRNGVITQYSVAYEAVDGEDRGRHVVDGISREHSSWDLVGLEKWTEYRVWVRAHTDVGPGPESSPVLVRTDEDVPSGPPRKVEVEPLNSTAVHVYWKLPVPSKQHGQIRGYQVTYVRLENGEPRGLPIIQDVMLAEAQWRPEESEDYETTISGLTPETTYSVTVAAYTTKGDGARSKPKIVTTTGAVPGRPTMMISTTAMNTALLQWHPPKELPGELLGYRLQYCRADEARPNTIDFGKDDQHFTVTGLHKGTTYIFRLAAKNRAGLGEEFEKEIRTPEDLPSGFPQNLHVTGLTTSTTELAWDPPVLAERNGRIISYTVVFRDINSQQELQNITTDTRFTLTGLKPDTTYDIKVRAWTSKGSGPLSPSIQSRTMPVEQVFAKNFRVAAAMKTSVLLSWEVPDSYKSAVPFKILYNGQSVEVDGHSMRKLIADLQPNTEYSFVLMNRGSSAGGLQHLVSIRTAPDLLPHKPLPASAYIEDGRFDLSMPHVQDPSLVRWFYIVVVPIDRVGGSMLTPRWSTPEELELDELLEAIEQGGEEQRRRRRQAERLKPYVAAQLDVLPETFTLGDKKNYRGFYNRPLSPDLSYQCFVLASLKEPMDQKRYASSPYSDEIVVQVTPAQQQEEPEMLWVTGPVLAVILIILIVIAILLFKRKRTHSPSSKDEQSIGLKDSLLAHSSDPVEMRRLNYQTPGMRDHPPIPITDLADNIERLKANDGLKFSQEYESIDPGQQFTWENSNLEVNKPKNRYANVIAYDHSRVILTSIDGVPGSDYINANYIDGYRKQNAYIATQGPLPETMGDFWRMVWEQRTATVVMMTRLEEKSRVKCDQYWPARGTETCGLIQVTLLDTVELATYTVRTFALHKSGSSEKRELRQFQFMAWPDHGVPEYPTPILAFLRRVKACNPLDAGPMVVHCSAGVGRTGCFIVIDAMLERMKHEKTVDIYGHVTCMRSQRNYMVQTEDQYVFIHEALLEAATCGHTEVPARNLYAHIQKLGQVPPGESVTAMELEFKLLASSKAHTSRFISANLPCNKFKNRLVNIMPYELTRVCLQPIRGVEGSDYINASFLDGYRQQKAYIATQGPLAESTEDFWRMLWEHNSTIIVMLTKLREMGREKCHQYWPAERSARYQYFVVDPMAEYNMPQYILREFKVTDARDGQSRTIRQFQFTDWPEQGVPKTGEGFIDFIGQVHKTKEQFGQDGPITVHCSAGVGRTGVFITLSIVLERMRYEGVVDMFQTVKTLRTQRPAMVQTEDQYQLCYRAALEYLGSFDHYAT

[13] = target: Receptor-type tyrosine-protein phosphatase gamma (Homo sapiens, UniProt P23470); assay: Inhibition of phosphatase activity of human PTPgamma using pNPP as a substrate after 10 mins by spectrophotometer analysis
Chain of Receptor-type tyrosine-protein phosphatase gamma (P23470 whole entry): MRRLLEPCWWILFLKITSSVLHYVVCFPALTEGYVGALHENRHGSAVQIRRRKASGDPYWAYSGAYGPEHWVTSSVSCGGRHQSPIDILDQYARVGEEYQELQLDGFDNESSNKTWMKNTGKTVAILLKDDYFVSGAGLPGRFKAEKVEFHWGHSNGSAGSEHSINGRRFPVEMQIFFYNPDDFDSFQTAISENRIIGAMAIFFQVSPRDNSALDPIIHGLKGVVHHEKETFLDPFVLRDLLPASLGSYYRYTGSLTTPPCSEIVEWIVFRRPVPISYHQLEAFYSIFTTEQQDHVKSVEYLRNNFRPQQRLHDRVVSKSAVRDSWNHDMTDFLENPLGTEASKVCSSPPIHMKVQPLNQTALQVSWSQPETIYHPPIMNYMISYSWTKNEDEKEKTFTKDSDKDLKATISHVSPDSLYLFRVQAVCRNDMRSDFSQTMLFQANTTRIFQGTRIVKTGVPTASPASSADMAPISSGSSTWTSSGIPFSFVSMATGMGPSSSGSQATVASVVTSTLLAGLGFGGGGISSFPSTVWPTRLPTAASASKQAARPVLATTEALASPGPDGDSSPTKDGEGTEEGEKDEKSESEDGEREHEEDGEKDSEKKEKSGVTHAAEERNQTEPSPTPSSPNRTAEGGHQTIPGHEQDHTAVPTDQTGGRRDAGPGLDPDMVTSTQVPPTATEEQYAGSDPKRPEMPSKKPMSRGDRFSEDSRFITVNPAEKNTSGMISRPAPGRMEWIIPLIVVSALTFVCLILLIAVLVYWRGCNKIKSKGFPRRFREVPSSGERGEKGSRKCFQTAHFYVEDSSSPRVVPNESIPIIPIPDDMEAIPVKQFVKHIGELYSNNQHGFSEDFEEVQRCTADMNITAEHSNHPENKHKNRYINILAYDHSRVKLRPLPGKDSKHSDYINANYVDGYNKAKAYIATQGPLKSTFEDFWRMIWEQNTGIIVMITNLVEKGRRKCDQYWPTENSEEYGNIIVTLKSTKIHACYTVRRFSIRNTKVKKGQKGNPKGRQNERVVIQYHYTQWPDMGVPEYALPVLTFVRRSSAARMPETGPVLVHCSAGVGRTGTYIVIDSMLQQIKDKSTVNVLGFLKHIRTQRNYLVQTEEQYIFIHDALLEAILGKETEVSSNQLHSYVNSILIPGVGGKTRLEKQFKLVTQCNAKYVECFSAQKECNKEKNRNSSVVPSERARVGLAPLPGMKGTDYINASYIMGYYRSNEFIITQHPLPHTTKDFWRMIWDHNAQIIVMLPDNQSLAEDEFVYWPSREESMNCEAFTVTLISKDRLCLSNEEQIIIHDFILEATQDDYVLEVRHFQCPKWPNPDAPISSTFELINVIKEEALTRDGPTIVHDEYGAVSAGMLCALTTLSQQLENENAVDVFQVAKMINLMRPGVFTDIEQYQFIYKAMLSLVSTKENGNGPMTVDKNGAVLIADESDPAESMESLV

[14] = target: Receptor-type tyrosine-protein phosphatase beta (Homo sapiens, UniProt P23467); assay: Inhibition of phosphatase activity of human PTPbeta using pNPP as a substrate after 10 mins by spectrophotometer analysis
[15] = target: Receptor-type tyrosine-protein phosphatase alpha (Homo sapiens, UniProt P18433); assay: Inhibition of phosphatase activity of human PTPalpha using pNPP as a substrate after 10 mins by spectrophotometer analysis
MDA-MB-231 [16] = assay: Cytotoxicity against human MDA-MB-231 cells by MTT assay; assay type: functional, cell-based
NCI-H1975 [17] = assay: Cytotoxicity against human NCI-H1975 cells at 20 to 40 uM by MTT assay; assay type: functional, cell-based
[18] = target: T1, Tyrosine-protein phosphatase non-receptor type 11 (Homo sapiens); assay: Inhibition of SHP2 in human NCI-H1975 cells assessed as increase in EGF-induced paxillin phosphorylation at Y118 at 40 uM after 60 mins relative to control
MDA-MB-231 [19] = assay: Cytotoxicity against human MDA-MB-231 cells at 20 to 40 uM by MTT assay; assay type: functional, cell-based
[20] = target: T1, Tyrosine-protein phosphatase non-receptor type 11 (Homo sapiens); assay: Inhibition of SHP2 in human NCI-H1975 cells assessed as reduction of EGF-induced ERK1/2 activation at 40 uM after 60 mins relative to control; assay type: cell-based
In short: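 H1975 cells were stimulated with EGF and ERK1/2 and paxillin phosphorylation was assessed by immunoblot. Band intensities were quantified, and pERK1/2/total ERK1/2 or pPaxillin(Y118)/total paxillin ratios were normalized to the reference. Blots are representative of at least two independent experiments, with quantified values given as mean ± SD.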

Q: With `O=C(O)C(=O)Nc1ccc(CNC(=O)C(c2ccccc2)S(=O)(=O)O)cc1` (configuration not stated) as the compound, how does the inhibition [1] read?
A: Its inhibition is “inactive”.

Q: For `O=C(Nc1ccc(NC(=O)C(c2ccccc2)S(=O)(=O)O)cc1)C(=O)Nc1ccc(-c2ccccc2)cc1` (configuration not stated), which IC50 [2] is on record?
A: The IC50 was > 50 µM.

Q: What about the IC50 [3] of the same compound?
A: The IC50 was > 50 µM.

Q: What about the IC50 [4] of the same compound?
A: The IC50 was > 50 µM.

Q: What about the Activity (NCI-H1975 [5]) of the same compound?
A: The Activity was “Dose-dependent effect”.

Q: What about the IC50 [6] of the same compound?
A: The IC50 was > 50 µM.

Q: What about the IC50 [7] of the same compound?
A: Its IC50 is > 50 µM.

Q: And the IC50 [8]?
A: Its IC50 is > 50 µM.

Q: What about the IC50 [9] of the same compound?
A: The IC50 was > 50 µM.

Q: And the IC50 [10]?
A: Its IC50 is > 50 µM.

Q: What about the IC50 [11] of the same compound?
A: Its IC50 is > 50 µM.

Q: What about the IC50 [12] of the same compound?
A: Its IC50 is > 50 µM.

Q: And the IC50 [13]?
A: Its IC50 is > 50 µM.

Q: What about the IC50 [14] of the same compound?
A: Its IC50 is > 50 µM.

Q: What about the IC50 [15] of the same compound?
A: The IC50 was > 50 µM.

Q: What about the Activity (MDA-MB-231 [16]) of the same compound?
A: Its Activity is “Dose-dependent effect”.

Q: What does the source list for `CC(C)c1ccc(NC(=O)C(=O)Nc2ccc(NC(=O)C(c3ccccc3)S(=O)(=O)O)cc2)cc1` (configuration not stated)?
A: Activity (NCI-H1975 [5]): Dose-dependent effect; Activity (MDA-MB-231 [16]): Dose-dependent effect

Q: For `O=C(Nc1ccccc1)C(=O)Nc1ccc(NC(=O)C(c2ccccc2)S(=O)(=O)O)cc1` (configuration not stated), which Activity (NCI-H1975 [17]) is on record?
A: Its Activity is “inactive”.

Q: And the fold change (FC) [18]?
A: The fold change (FC) was 1.1.

Q: And the Activity (MDA-MB-231 [19])?
A: The Activity was “inactive”.

Q: What about the fold change (FC) [20] of the same compound?
A: Its fold change (FC) is 1.
